UHRF1 MBD2 ctr = UHRF1 methyl-DNA binding inhibition. UHRF1 binding to methylated oligo, TR-FRET. Q96T88. 0.75% of 370,000 active. inhibition, % at 4.4 µM; in the data active = inhibition above about 21%;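 note: UHRF1 SRA domain binding a hemimethylated CpG hairpin DNA probe; 0% = median of test compound wells and 100% = reference inhibitor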
Arrestin-AP2 inh = inhibitors of human beta-arrestin and AP2 interaction | inhibition, % at 10 µM | 0.31% of 340,000 active | FITC-arrestin peptide / GST-AP2 beads, flow cytometry; AP2 beta2 appendage carries R879A mutation;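 active = inhibition above a set limit, near 3 SD of compounds lacking own fluorescence, cut at about 54% in these data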;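 note: plate controls were DMSO wells for no effect and 5 µM unlabelled arrestin peptide for full effect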
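system = GST-tagged AP2 beta2-adaptin appendage (R879A) on 4 µm glutathione beads | reagent = FITC-labelled arrestin peptide probe, 50 nM final | schedule = compound with beads 12 min RT, then probe 1 h RT | signal = HyperCyt-sampled flow cytometry, FL1 channel, ex 488/em 535 nm | read-out = percent response from loss of bead-bound FITC fluorescence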
MBD2 DNA inh = inhibitors of human MBD2 binding to methylated oligonucleotide; Q9UBB5; TR-FRET; inhibition, % at 4.4 µM; 0.31% of 370,000 active; AID 686964; in the data active = inhibition above about 13%
Rin1 Abl inh = blocks binding of human Rin1 to Abl; TR-FRET Rin1/Abl binding, biochemical; inhibition, % at 7.35 µM; 0.4% of 360,000 active; in the data active = inhibition above about 5%, passing the limit was not always enough
ABHD5-PLIN5 inh = inhibitors of human ABHD5-perilipin-5 interaction | inhibition, % at 4 µM | AID 602281 | Q00G26+Q8WTS1 | 0.78% of 360,000 active | Split G. princeps luciferase complementation, luminescence, 4 h;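 active = inhibition above the mean inhibition across every tested compound plus 3 SD, cut at about 22% in these data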;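 note: 0% = DMSO only wells and the 100% control is not disclosed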
B2AR ag = human beta-2 adrenergic receptor agonism by FAP | 0.43% of 340,000 active | Am2.2-beta2AR cells, FAP receptor internalization, flow cytometry | response, % (no concentration beside the values);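 active = response above a set limit, near 3 SD of response in nonfluorescent compounds, cut at about 42% in these data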
* marks the source's active call; other numbers are inactive results; · = no result given. Hits are enriched below; roughly 2.5% of the tested compounds scored in any of these assays.

SMILES	UHRF1 MBD2 ctr	Arrestin-AP2 inh	MBD2 DNA inh	Rin1 Abl inh	ABHD5-PLIN5 inh	B2AR ag
Cc1n[nH]c(C)c1S(=O)(=O)N1CCC(C(=O)O)CC1	20.7*	2.0	9.9	1.5	6.2	2.2
CCCCC#CC(CC)NCc1ccc(OC)cc1OC (centres undefined)	2.1	·	-1.6	·	·	·
CC(C)(C)Cc1c(-c2ccc(C#N)cc2)nc2ccc(Cl)cn12	21.1*	·	4.1	1.4	-3.4	·
CCOC(=O)CSC1=NC(=O)/C(=C/c2ccc(OC)cc2)S1	·	4.8	·	-0.1	-16.9	69.4*
CC(=O)[C@@]1(O)Cc2c(O)c3c(c(O)c2[C@H](O[C@H]2C[C@H](N)[C@H](O)[C@H](C)O2)C1)C(=O)c1ccccc1C3=O	94.9*	·	105.7*	-14.2	-9.5	·
O=C1CC(=O)N(Cc2ccco2)C(=S)N1	·	-5.2	·	3.7	0.1	-4.5
Fc1ccccc1CNc1ccc(Cl)c(Cl)c1	25.3*	28.0	1.4	3.5	-6.1	3.2
O=C(NCCc1ccccc1)OCc1cn(-c2cccc(F)c2F)nn1	3.0	·	8.2	·	·	·
NC(=NCc1ccccc1)NC(=O)OCc1ccccc1	-2.7	·	2.3	·	·	·
Cc1ccc(-c2nn(-c3ccccc3)cc2/C=C2\SC(=S)N(CC(=O)O)C2=O)cc1	-1.6	30.8	2.3	-0.1	-2.4	13.5
COc1ccc(C(C)c2cn(C)c3ccccc23)cc1 (centres undefined)	1.2	·	-4.1	·	·	·
O=C(Cn1cc(COc2c(Br)cc(F)cc2Br)nn1)c1ccc(O)cc1	21.3*	0.9	13.0	0.8	5.2	-0.1
O=C(C1CC1)N1CCc2cc(Br)c(S(=O)(=O)NCCCN3CCCCC3)cc21	-3.5	·	1.2	·	·	·
COc1ccc(Cl)cc1NC(=O)CSc1nnc(CNC(=O)c2ccco2)o1	21.9*	-4.5	-0.1	3.5	11.9	-9.9
COc1ccc(/C=C2\SC(=S)N(CCCCCC(=O)Nc3cc(C)on3)C2=O)cc1OC	3.7	-3.5	2.7	-1.7	-2.6	2.0
Clc1ccc(C[n+]2csc3ccccc32)cc1	-9.8	10.5	2.4	0.9	-3.5	6.7
N/C(Cc1ccc(Cl)cc1Cl)=N\OC(=O)c1cccs1	8.3	1.1	5.8	1.4	-4.4	2.1
Fc1ccc(CNC(=S)NCc2cccc(Cl)c2)cc1	29.6*	4.6	2.6	-0.3	-0.5	-0.5
CCCS(=O)(=O)Nc1c(C(=O)OC)[nH]c2ccccc12	21.5*	-10.4	7.6	-1.8	-6.4	0.9
O=C(NN1CC(C(=O)OCc2ccccc2F)CC1=O)c1ccccc1 (centres undefined)	21.8*	39.0	4.7	2.8	12.6	-1.3
O=C(NNc1c2ccccc2nc2ccccc12)C12CC3CC(CC(C3)C1)C2	5.8	38.4	3.3	-1.5	-1.8	44.8*
COc1ccc(NC(=O)COC(=O)CCc2ccc(S(=O)(=O)N3CCOCC3)cc2)cc1Cl	95.1*	9.9	4.5	4.5	6.2	5.1
CC(C)C[C@H]1COc2cccc(F)c2S(=O)(=O)N1Cc1cn(CC2CCCCC2)nn1	1.0	·	4.6	·	·	·
COc1ccccc1N1CCN(S(=O)(=O)c2cccs2)CC1	39.2*	5.0	-2.8	3.0	8.8	4.6
COc1ccc(C(=O)/C=C/C(=O)N(CC(=O)NC2CCCCC2)Cc2ccccc2)c(O)c1	0.2	34.1	0.6	-1.2	9.3	110.7*
Cc1ccc(C(=O)OCC(=O)N2CCCCCC2)c(O)c1	29.1*	34.0	2.0	2.0	4.6	3.8
CCOC(=O)CCCCCC(=O)Nc1ccc2c(c1)C(=O)N([C@@H](C)CO)C[C@@H](C)[C@H](CN(C)C(=O)c1ccncc1)OCCCC[C@H](C)O2	0.5	·	-3.2	5.2	-6.1	·
CCOC(=O)Cc1nc(N2CCCN(C(C)=O)CC2)c2c(C)c(C(=O)OCC)sc2n1	3.6	·	0.4	·	·	·
O=C(CN1CCN(c2ccccn2)CC1)NC1CCCC1	24.1*	-8.9	10.3	-0.9	-4.0	3.1
Cc1cccc(C(=O)Nc2ccc(C(=O)/C=C/c3ccncc3)cc2)c1	-0.6	19.2	0.8	-3.7	91.3*	60.4*

Bioassay records (PubChem)
